In ChEMBL document CHEMBL1149086, “Antimalarial and antitumor evaluation of novel C-10 non-acetal dimers of 10beta-(2-hydroxyethyl)deoxoartemisinin” (J Med Chem, 2004):

Assays:
T47D [1] = experiment: Concentration required to achieve total growth inhibition against breast T-47D cancer cell line; type: functional; details: Homo sapiens
HL-60 = experiment: Inhibitory concentration against HL60 cells; type: functional, cell-based; details: Homo sapiens
Summary of the method: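 HL60 (2.5 × 10⁴/well) or Jurkat (1 × 10⁵/well) in RPMI-1640 with 10% FBS and 1% L-glutamine, 5% CO2, 37 °C. Exposed to 10⁻¹⁰–10⁻⁴ M for 72 h, final DMSO below 0.5% v/v. [3H]-thymidine (0.5 μCi) added for the final 24 h. Incorporation counted by β-scintillation.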

HT-29 [2] = experiment: Concentration of the drug required to achieve 50% cytotoxicity against colon HT-29 cancer cell line; type: functional; details: Homo sapiens, read-out: LC50 (the source's name)
HCC 2998 [3] = experiment: Concentration required to achieve total growth inhibition against colon HCC2998 cancer cell line; type: functional; details: Homo sapiens
MCF7 [4] = experiment: Concentration of the drug required to achieve 50% cytotoxicity against breast MCF-7 cancer cell line; type: cell-based; details: human
Jurkat [5] = experiment: Tested for apoptosis in jurkat cells at a concentration of 100 uM of the compound; type: functional, Homo sapiens
Summary of the method: (§1)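 Jurkat cells (>98% viable, <2% background apoptosis) at 1 × 10⁶ cells/mL were exposed to 0–100 μM drug (DMSO) for 24 h at 37 °C in 5% CO₂. Nuclei were stained with 50 μM propidium iodide and 0.1% Triton-X in HBSS for 10 min at 37 °C, then scored as apoptotic by flow cytometry. Triplicate incubations in one experiment, mean ± SD; Kruskal–Wallis test versus DMSO control.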

PC-3 = experiment: Concentration required to achieve total growth inhibition against prostate PC-3 cell line; type: functional; details: Homo sapiens
HCC 2998 [6] = experiment: Concentration of the drug required to achieve 50% cytotoxicity against colon HCC2998 cancer cell line; type: functional; details: Homo sapiens, read-out: LC50 (the source's name)
T47D [7] = experiment: Concentration of the drug required to achieve 50% cytotoxicity against breast T-47D cancer cell line; type: cell-based; details: human
Jurkat [8] = experiment: Tested for apoptosis in jurkat cells at a concentration of 0.1 uM of the compound; type: functional, Homo sapiens
Summary of the method: (§2)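 Jurkat cells (1 × 10⁶ cells mL⁻¹; >98% viable, <2% background apoptosis) incubated 24 h at 37 °C with compound (0–100 μM range, in DMSO). Nuclei stained with propidium iodide (50 μM) in HBSS with 0.1% Triton-X for 10 min at 37 °C. Apoptotic nuclei measured by flow cytometry. Mean ± SD of triplicate incubations in one experiment; Kruskal–Wallis test against DMSO control.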

HCT-116 = experiment: Concentration of the drug required to achieve 50% cytotoxicity against colon HCT116 cancer cell line; type: functional; details: Homo sapiens, read-out: LC50 (the source's name)
SR [9] = experiment: Concentration of the drug required to achieve 50% cytotoxicity against leukemia SR cell line; type: functional; details: Homo sapiens, read-out: LC50 (the source's name)
RPMI-8226 [10] = experiment: Concentration of the drug required to achieve 50% cytotoxicity against leukemia RPMI-8226 cell line; type: functional; details: Homo sapiens, read-out: LC50 (the source's name)
NCI/ADR-RES = experiment: Concentration required to achieve total growth inhibition against breast NCI/ ADR-RES cancer cell line; type: functional; details: Homo sapiens
COLO 205 [11] = experiment: inhibition against colon COLO 205 cancer cell line; type: functional; details: Homo sapiens
MCF7 [12] = experiment: Concentration required to achieve total growth inhibition against breast MCF-7 cancer cell line; type: functional; details: Homo sapiens
RPMI-8226 [13] = experiment: inhibition against leukemia RPMI-8226 cell line; type: functional; details: Homo sapiens
Jurkat [14] = experiment: Tested for apoptosis in jurkat cells at a concentration of 0 uM of the compound; type: functional, Homo sapiens; summary of the method: as §2
HCC 2998 [15] = experiment: inhibition against colon HCC2998 cancer cell line; type: functional; details: Homo sapiens
SK-MEL-5 [16] = experiment: inhibition against melanoma SK-MEL-5 cell line; type: functional; details: Homo sapiens
CCRF-CEM = experiment: inhibition against leukemia CCRF-CEM cell line; type: functional; details: Homo sapiens
KM12 = experiment: Concentration of the drug required to achieve 50% cytotoxicity against colon KM12 cancer cell line; type: functional; details: Homo sapiens, read-out: LC50 (the source's name)
RPMI-8226 [17] = experiment: Concentration required to achieve total growth inhibition against leukemia RPMI-8226 cell line; type: functional; details: Homo sapiens
UACC-62 [18] = experiment: inhibition against melanoma UACC-62 cell line; type: functional; details: Homo sapiens
K562 = experiment: Concentration of the drug required to achieve 50% cytotoxicity against leukemia K-562 cell line; type: functional; details: Homo sapiens, read-out: LC50 (the source's name)
Jurkat [19] = experiment: Tested for apoptosis in jurkat cells at a concentration of 3 uM of the compound; type: functional, Homo sapiens; summary of the method: as §1
UACC-62 [20] = experiment: Concentration of the drug required to achieve 50% cytotoxicity against melanoma UACC-62 cell line; type: cell-based; details: human
SW-620 = experiment: Concentration required to achieve total growth inhibition against colon SW-620 cancer cell line; type: functional; details: Homo sapiens
HT-29 [21] = experiment: Concentration required to achieve total growth inhibition against colon HT-29 cancer cell line; type: functional; details: Homo sapiens
Jurkat [22] = experiment: Tested for apoptosis in jurkat cells at a concentration of 10 uM of the compound; type: functional, Homo sapiens; summary of the method: as §1
SR [23] = experiment: Concentration required to achieve total growth inhibition against leukemia SR cell line; type: functional; details: Homo sapiens
HT-29 [24] = experiment: inhibition against colon HT-29 cancer cell line; type: functional; details: Homo sapiens
MOLT-4 = experiment: inhibition against leukemia MOLT-4 cell line; type: functional; details: Homo sapiens
LOX IMVI = experiment: inhibition against melanoma LOX IMVI cell line; type: functional; details: Homo sapiens
COLO 205 [25] = experiment: Concentration of the drug required to achieve 50% cytotoxicity against colon COLO 205 cancer cell line; type: functional; details: Homo sapiens, read-out: LC50 (the source's name)
SK-MEL-5 [26] = experiment: Concentration of the drug required to achieve 50% cytotoxicity against melanoma SK-MEL-5 cell line; type: cell-based; details: human

## C[C@H]1[C@@H](CCOP(=O)(OCC[C@H]2O[C@@H]3OC4(C)CC[C@H]5[C@H](C)CC[C@@H]([C@H]2C)[C@@]35OO4)Oc2ccccc2)O[C@@H]2OC3(C)CC[C@H]4[C@H](C)CC[C@@H]1[C@@]24OO3 (single isomer, unassigned)
T47D [1]
  TGI: < 10 µM
HL-60
  IC50: 0.241 µM
HT-29 [2]
  CC50: > 100 µM
HCC 2998 [3]
  TGI: 2.85 µM
MCF7 [4]
  LC50: > 100 µM
Jurkat [5]
  Activity: 20.1%
PC-3
  TGI: 65.5 µM
HCC 2998 [6]
  CC50: > 100 µM
T47D [7]
  LC50: > 100 µM
Jurkat [8]
  Activity: 8.7%
HCT-116
  CC50: > 100 µM
SR [9]
  CC50: > 100 µM
RPMI-8226 [10]
  CC50: > 100 µM
NCI/ADR-RES
  TGI: 45.2 µM
COLO 205 [11]
  GI50: < 0.01 µM
MCF7 [12]
  TGI: > 100 µM
RPMI-8226 [13]
  GI50: < 0.01 µM
Jurkat [14]
  Activity: 7.5%
HCC 2998 [15]
  GI50: 0.0648 µM
SK-MEL-5 [16]
  GI50: 0.013 µM
CCRF-CEM
  GI50: 0.0259 µM
KM12
  CC50: > 100 µM
RPMI-8226 [17]
  TGI: 0.01 µM
UACC-62 [18]
  GI50: 0.0753 µM
K562
  CC50: > 100 µM
Jurkat [19]
  Activity: 8.7%
UACC-62 [20]
  LC50: > 100 µM
SW-620
  TGI: 100 µM
HT-29 [21]
  TGI: 23.2 µM
Jurkat [22]
  Activity: 11.2%
SR [23]
  TGI: 0.263 µM
HT-29 [24]
  GI50: < 0.01 µM
MOLT-4
  GI50: < 0.01 µM
LOX IMVI
  GI50: 0.0191 µM
COLO 205 [25]
  CC50: > 100 µM
SK-MEL-5 [26]
  LC50: > 100 µM
